Results: ChEMBL document CHEMBL1149277, “Antiestrogen binding site and estrogen receptor mediate uptake and distribution of 4-hydroxytamoxifen-targeted doxorubicin-formaldehyde conjugate in breast cancer cells” (J Med Chem, 2004)
Values belong to the compound of their own block, whether it stands above or below them.

What was measured:
[1] = Inhibition of DOX-TEG-TAM uptake in ER expressing Rtx6 cells; type: cell-based; conditions: human
Summary of the method: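 Rtx-6 cells in tamoxifen-free medium got 0.5 µM conjugate for 1 h with or without estradiol at various concentrations. Flow cytometry of anthracycline fluorescence: excitation 488 nm, emission 570–600 nm, 10000 cells. Mean fluorescence minus drug-free background.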

MDA-MB-435 [2] = experiment: Inhibition of DOX-TEG-TAM uptake in MDA-MB-435 cells; type: cell-based; conditions: human
Summary of the method: (§1)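 Competition read by flow cytometry. MDA-MB-435 cells adhered overnight, then given 0.5 µM anthracycline for 1 h with or without tamoxifen at various concentrations (up to 10 µM). Cells trypsinized and kept cold in serum-free, phenol red-free RPMI. Excitation 488 nm, emission 570–600 nm, 10000 cells. Mean fluorescence with drug-free background subtracted.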

[3] = Growth inhibition of ER expressing Rtx6 cells after 4 hrs; type: functional; conditions: Homo sapiens
MCF7 [4] = experiment: Drug uptake in ER expressing MCF7 cells; type: ADME, cell-based; conditions: human
Summary of the method: (§2)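 Cells adhered overnight at 450000 per well, then were exposed to 0.5 µM drug for 1 h (uptake also at 20 and 40 min). They were trypsinized, washed cold, and held on ice in serum-free, phenol red-free RPMI. Flow cytometry: excitation 488 nm, emission 570–600 nm, 10000 cells, mean fluorescence minus drug-free background. Settings were fixed per cell line.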

[5] = Drug uptake in MCF7/Adr cells at 500 nM; type: ADME, cell-based; conditions: human, nci/adr-res, 0.5 µM
Summary of the method: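 MCF-7/Adr cells in log phase (RPMI 1640, 10% FBS), plated 450000 cells/well and adhered overnight; exposed to 0.5 μM drug (from 100× DMSO/1% AcOH stock) for 20, 40, 60 min. Cells were trypsinized, quenched and resuspended in cold serum-free, phenol red free RPMI, then held on ice. Flow cytometry: ex 488 nm, em 570–600 nm, 10000 cells; mean fluorescence minus drug-free background.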

MCF7 [6] = experiment: Drug uptake in MCF7 cells at 500 nM for 1 hr relative to MDA-MB-435 cells; type: ADME, cell-based; conditions: human, mcf7, 1 h, 0.5 µM; summary of the method: as §2
[7] = biological target: T1, Anti-estrogen binding site (AEBS) (Homo sapiens) (UniProt Q15125+Q9UBM7); experiment: Displacement of 0.05 nM [3H]tamoxifen from AEBS in MCF7 cell lysate relative to E/Z-4-hydroxytamoxifen; type: cell-free
Summary of the method: (§3)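 AEBS source: MCF-7 cell lysate (sonicated, 12000g supernatant, diluted to 2.0 mg/mL protein, pH 7.4 lysis buffer with molybdate and protease inhibitors). [3H]tamoxifen at 5, 0.5 or 0.05 nM, with 1000 nM estradiol to saturate ER, plus cold competitor; 18 h at 4 °C. Dextran-coated charcoal strip, scintillation counting. Binding expressed relative to E/Z-4-OHT from reduction of bound tritium; competitors in duplicate.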

[8] = biological target: T1, Anti-estrogen binding site (AEBS) (Homo sapiens); experiment: Displacement of 0.5 nM [3H]tamoxifen from AEBS in MCF7 cell lysate relative to E/Z-4-hydroxytamoxifen; type: cell-free; summary of the method: as §3
[9] = biological target: T1, Anti-estrogen binding site (AEBS) (Homo sapiens); experiment: Displacement of 5 nM [3H]tamoxifen from AEBS in MCF7 cell lysate relative to E/Z-4-hydroxytamoxifen; type: cell-free; summary of the method: as §3
[10] = biological target: T1, Anti-estrogen binding site (AEBS) (Homo sapiens); experiment: Binding affinity at AEBS; type: protein-complex assay; summary of the method: as §3
[11] = Drug uptake in ER expressing Rtx6 cells at 500 nM; type: ADME, cell-based; conditions: human, 0.5 µM; summary of the method: as §2
[12] = system: MDA-MB-231 (Homo sapiens); experiment: Drug uptake in MDA-MB-231 cells at 500 nM for 1 hr relative to MDA-MB-435 cells; conditions: mda-mb-231, 1 h, 0.5 µM
MDA-MB-435 [13] = experiment: Decrease in doxorubicin uptake in MDA-MB-435 cells at 10 uM after 1 hr relative to DOX-TEG-TAM; type: ADME, cell-based; parameters: scale not given: the % may be the effect or the level left; conditions: human, mda-mb-435, 1 h; summary of the method: as §1
MDA-MB-435 [14] = experiment: Decrease in DOX-TEG-TAM uptake in MDA-MB-435 cells after 1 hr; type: ADME, cell-based; conditions: human, mda-mb-435, 1 h; summary of the method: as §1
MDA-MB-435 [15] = experiment: Decrease DOX-TEG-TAM uptake in MDA-MB-435 cells at 10 uM after 1 hr relative to control; type: ADME, cell-based; parameters: scale not given: the % may be the effect or the level left; conditions: human, mda-mb-435, 1 h; summary of the method: as §1
MDA-MB-435 [16] = experiment: Decrease doxorubicin-saliform uptake in MDA-MB-435 cells at 10 uM after 1 hr relative to DOX-TEG-TAM; type: ADME, cell-based; parameters: scale not given: the % may be the effect or the level left; conditions: human, mda-mb-435, 1 h; summary of the method: as §1

- Activity [1]: Dose-dependent effect
- Activity (MDA-MB-435 [2]): Not Active
SMILES: C[C@]12CC[C@@H]3c4ccc(O)cc4CC[C@H]3[C@@H]1CC[C@@H]2O [ESTRADIOL]

- Relative Fluorescent Unit (MCF7 [4]): 16
- Relative Fluorescent Unit [5]: 1
SMILES: COc1cccc2c1C(=O)c1c(O)c3c(c(O)c1C2=O)C[C@@](O)(C(=O)CO)C[C@@H]3O[C@H]1C[C@H](NCNC(=O)c2ccccc2O)[C@H](O)[C@H](C)O1
- IC50 [3]: 61 nM

- Relative Fluorescent Unit (MCF7 [4]): 25
- Drug uptake (MCF7 [6]): 25%
- Activity [7]: 70%
- Activity [8]: 72%
- Activity [9]: 48%
- Activity [10]: 60%
- Relative Fluorescent Unit [11]: 14
- Drug uptake [12]: 25%
SMILES: CC/C(=C(/c1ccc(O)cc1)c1ccc(OCCN(C)CCOCCOCCO/N=C/c2ccc(O)c(C(=O)NCN[C@H]3C[C@H](O[C@H]4C[C@](O)(C(=O)CO)Cc5c(O)c6c(c(O)c54)C(=O)c4c(OC)cccc4C6=O)O[C@@H](C)[C@H]3O)c2)cc1)c1ccccc1
- IC50 [3]: 67 nM

- Activity (MDA-MB-435 [13]): 8%
- Activity (MDA-MB-435 [14]): Dose-dependent effect
- Activity (MDA-MB-435 [15]): 47%
- Activity (MDA-MB-435 [16]): 6%
SMILES: CC/C(=C(\c1ccccc1)c1ccc(OCCN(C)C)cc1)c1ccccc1 [TAMOXIFEN]
